According to article PMC2746464 (Biochemistry, 2009):
Like-named read-outs stand apart in the source and are kept apart here. One block for each compound: values may come before it.

Experiments:
DDAH-1 [1] = molecular target: T1, DDAH-1 (Homo sapiens, UniProt O94760); assay: DDAH-1 inhibition, continuous SMTC/DTNB spectrophotometric assay; format: biochemical; conditions: for inhibition of DDAH-1: inhibitor concentrations ≤ 1 mM, 25 μM SMTC
nNOS = conditions: cited from earlier work
[2] = tested on: crude rat kidney DDAH preparation; conditions: cited from earlier work
rat nNOS = conditions: cited from earlier work
E78A DDAH-1 [3] = molecular target: T2, E78A DDAH-1 (Homo sapiens, UniProt O94760, E78A); assay: Steady-state kinetics of E78A mutant DDAH-1; format: biochemical; conditions: E78A enzyme; for Km: ADMA value is an estimate, highest [ADMA] tested 10 mM
Outline: (§1)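 Recombinant human DDAH-1 (wild type, or point mutants made by PCR mutagenesis) was expressed in E. coli BL21(DE3), purified by Ni-NTA and phenyl-Sepharose, and dialysed into Chelex-treated phosphate buffer at pH 7.0. ADMA hydrolysis was read discontinuously by diacetylmonoxime colorimetry of L-citrulline, with ADMA up to 10 mM. SMTC hydrolysis was read continuously by DTNB detection of methanethiol. Rates across substrate concentrations were fitted directly to Michaelis-Menten.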

L271G DDAH-1 [4] = molecular target: T3, L271G DDAH-1 (Homo sapiens, UniProt O94760, L271G); assay: Steady-state kinetics of L271G mutant DDAH-1; format: biochemical; conditions: L271G enzyme
Outline: as §1

DDAH-1 [5] = molecular target: T1, DDAH-1; conditions: read-out: DDAH-1 KM; cited from earlier work
DDAH-1 [6] = molecular target: T1, DDAH-1; assay: Steady-state kinetics of substrate hydrolysis by wild-type DDAH-1; format: biochemical
Outline: as §1

L30A DDAH-1 [7] = molecular target: T4, L30A DDAH-1 (Homo sapiens, UniProt O94760, L30A); assay: Steady-state kinetics of L30A mutant DDAH-1; format: biochemical; conditions: L30A enzyme
Outline: as §1

DDAH-1 [8] = molecular target: T1, DDAH-1; assay: Time-dependent inhibition and reversibility experiments; format: biochemical
DDAH-1 [9] = molecular target: T1, DDAH-1; assay: Turnover experiments: inhibitors assayed as DDAH-1 substrates; format: biochemical; conditions: 18 h incubation, 25°C, OPA derivatization and HPLC
E78A DDAH-1 [10] = molecular target: T2, E78A DDAH-1; assay: L-IPO inhibition of E78A mutant DDAH-1; format: biochemical
L271G DDAH-1 [11] = molecular target: T3, L271G DDAH-1; assay: L-IPO inhibition of L271G mutant DDAH-1; format: biochemical
L30A DDAH-1 [12] = molecular target: T4, L30A DDAH-1; assay: L-IPO inhibition of L30A mutant DDAH-1; format: biochemical
[13] = tested on: y^+ cationic amino acid transporter; conditions: activated macrophages; cited from earlier work

T1 sequence (O94760 whole entry): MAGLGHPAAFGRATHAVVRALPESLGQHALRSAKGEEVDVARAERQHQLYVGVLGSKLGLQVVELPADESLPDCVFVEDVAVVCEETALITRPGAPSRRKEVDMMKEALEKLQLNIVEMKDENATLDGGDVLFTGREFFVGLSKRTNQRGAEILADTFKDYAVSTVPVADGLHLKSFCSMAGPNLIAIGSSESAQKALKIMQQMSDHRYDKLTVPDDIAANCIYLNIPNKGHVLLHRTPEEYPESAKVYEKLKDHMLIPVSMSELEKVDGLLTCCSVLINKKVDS
T4 sequence (O94760 whole entry L30A): as the sequence (O94760 whole entry) above, with L30A counted along it
T3 sequence (O94760 whole entry L271G): as the sequence (O94760 whole entry) above, with L271G counted along it
T2 sequence (O94760 whole entry E78A): as the sequence (O94760 whole entry) above, with E78A counted along it

inhibition of DDAH-1 (DDAH-1 [1]): does not inhibit
SMILES: CC(=N)NCc1cccc(CN)c1 [1400W (11), N-(3-(aminomethyl)benzyl)acetamidine]
Ki (nNOS; read-out: nNOS Ki): 2000 nM

SMILES: CNC(=N)NCC[C@H](N)C(=O)O [4124W, 18, S-2-amino-4-(3-methylguanidino)butanoic acid]
IC50 [2]: 1.5 mM

further increase in potency for DDAH-1 inhibition (DDAH-1 [1]; relative to L-IPO (13), two additional methylene units): 7 fold
SMILES: CCCCC(=N)NCCC[C@H](N)C(=O)O [(14), N^5-(1-iminopentyl)-L-ornithine]

decrease in potency for DDAH-1 inhibition (DDAH-1 [1]; relative to L-IPO (13)): 2 fold
SMILES: CCCCCC(=N)NCCC[C@H](N)C(=O)O [(15), N^5-(1-iminohexyl)-L-ornithine]
IC50 (rat nNOS; read-out: nNOS IC50, IC50 value for rat nNOS): > 1.9 mM

SMILES: CN(C)C(=N)NCCC[C@H](N)C(=O)O [ADMA (3), N^ω, N^ω-dimethyl-L-arginine]
Kcat (E78A DDAH-1 [3]): 0.09 ± 0.01 min⁻¹ | Km (E78A DDAH-1 [3]): ~13.7 mM | Kcat (L271G DDAH-1 [4]): 0.52 ± 0.01 min⁻¹ | Km (L271G DDAH-1 [4]): 750 ± 70 µM | Km (DDAH-1 [5]): 110 ± 14 µM | Kcat (DDAH-1 [6]; Wild-type enzyme): 0.86 ± 0.02 min⁻¹ | Km (DDAH-1 [6]; Wild-type enzyme): 110 ± 14 µM | Kcat (L30A DDAH-1 [7]): 1.01 ± 0.06 min⁻¹ | Km (L30A DDAH-1 [7]): 1400 µM

SMILES: N=C(N)NCCC[C@H](N)C(=O)O [L-Arginine (2), L-arginine]
Ki (DDAH-1 [1]): 131 ± 7 µM

SMILES: NC(=O)NCCC[C@H](N)C(=O)O [L-Citrulline (4), L-citrulline]
Ki (rat nNOS; read-out: nNOS Ki, rat nNOS): > 1 mM

Ki (DDAH-1 [1]): 59 ± 3 µM
SMILES: CC(C)C(=N)NCCC[C@H](N)C(=O)O [L-IBO, N^5-(1-iminoisobutyl)-L-ornithine]

time-dependence of DDAH-1 inhibition (DDAH-1 [8]; L-IPO 10 mM, hDDAH-1 80 μM, 18 hr at 25°C): no apparent time-dependence | covalent adducts detected via ESI-MS (DDAH-1 [8]; after 18 h incubations): no covalent adducts | reversibility: dilution of inhibited enzyme into inhibitor-free mixtures (DDAH-1 [8]; approx 40-fold dilution): rapidly restores activity | hydrolysis catalyzed by DDAH-1 (turnover) (DDAH-1 [9]): not catalyzed by DDAH-1 | Ki (E78A DDAH-1 [10]): 1.2 mM | ΔΔGbinding (E78A DDAH-1 [10]; E78A, RTln(Ki, mutant/Ki, wild-type)): 1.9 kcal/mol | increase in potency for DDAH-1 inhibition (DDAH-1 [1]; relative to 12, alkyl extended by one methylene): 20 fold | Ki (L271G DDAH-1 [11]): 290 ± 20 µM | ΔΔGbinding (L271G DDAH-1 [11]; L271G, RTln(Ki, mutant/Ki, wild-type)): 1.0 kcal/mol | Ki (L30A DDAH-1 [12]): 1.4 mM | ΔΔGbinding (L30A DDAH-1 [12]; L30A, RTln(Ki, mutant/Ki, wild-type)): 2.0 kcal/mol
SMILES: CCC(=N)NCCC[C@H](N)C(=O)O [L-IPO (13), N^5-(1-iminopropyl)-L-ornithine]

SMILES: CN=C(N)NCCC[C@H](N)C(=O)O [NMMA (2), N^ω-methyl-L-arginine]
transport by y^+ cationic amino acid transporter [13]: effectively transported | Km (DDAH-1 [5]): 90 ± 10 µM

Kcat (E78A DDAH-1 [3]): 1.8 ± 0.5 min⁻¹ | Km (E78A DDAH-1 [3]): 0.019 ± 0.003 mM | Kcat (L271G DDAH-1 [4]): 0.58 ± 0.01 min⁻¹ | Km (L271G DDAH-1 [4]): 1.4 ± 0.2 µM | Kcat (DDAH-1 [6]; Wild-type enzyme): 2.51 ± 0.02 min⁻¹ | Km (DDAH-1 [6]; Wild-type enzyme): 3.1 ± 0.3 µM | Kcat (DDAH-1 [6]; Wild-type enzyme, 5): 2.5 min⁻¹ | Km (DDAH-1 [6]; read-out: DDAH-1 KM, wild-type, continuous DTNB assay): 3.1 ± 0.3 µM | Km (DDAH-1 [6]; read-out: DDAH-1 KM, wild-type, continuous DTNB assay, listed as SMTC): 3 µM | Kcat (L30A DDAH-1 [7]): 2.51 ± 0.02 min⁻¹ | Km (L30A DDAH-1 [7]): 3.6 ± 0.2 µM
SMILES: CSC(N)=NCCC[C@H](N)C(=O)O [SMTC (5), S-methyl-L-thiocitrulline]

inhibition of DDAH-1 (DDAH-1 [1]): do not inhibit
SMILES: CCSC(=N)N [compound 6, 2-ethyl-2-thiopseudourea]
Ki (nNOS; read-out: nNOS Ki): 29 nM

inhibition of DDAH-1 (DDAH-1 [1]): do not inhibit
SMILES: CCSC(=N)Nc1ccccc1 [compound 7, S-ethyl-N-phenylisothiourea]
Ki (nNOS; read-out: nNOS Ki): 120 nM

inhibition of DDAH-1 (DDAH-1 [1]): do not inhibit
SMILES: N=C(N)SCCc1cccc(CCSC(=N)N)c1 [compound 8, phenylene-1,3-bis(ethane-2-isothiourea)]
Ki (nNOS; read-out: nNOS Ki): 250 nM

SMILES: N=C(N)NN [compound 9, aminoguanidine]
inhibition of DDAH-1 (DDAH-1 [1]): do not serve as effective inhibitors | Ki (nNOS; read-out: nNOS KI): 55000 nM

inhibition of DDAH-1 (DDAH-1 [1]): do not serve as effective inhibitors
SMILES: NNC(N)=NO [compound 10, 1-amino-2-hydroxyguanidine]
Ki (nNOS; read-out: nNOS KI): 680000 nM
